{
  "source": "ChEMBL document CHEMBL1649139",
  "about": "“A novel gene, erm(41), confers inducible macrolide resistance to clinical isolates of Mycobacterium abscessus but is absent from Mycobacterium chelonae” (2009)",
  "format_in_all_cases": "functional",
  "key": {"[1]": {"test_system": "Mycobacteroides abscessus", "test": "Antimicrobial activity against Mycobacterium abscessus isolate MC723 at day 9 by broth microdilution method", "conditions": "isolate MC723, 216 h", "summary_of_the_method": "(§1)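 Clarithromycin MIC by broth microdilution following CLSI guidelines. Before testing, organisms were preincubated for 3 days in medium alone or in clarithromycin or erythromycin (0.01–1 μg/ml), long enough for at least two generations judged by turbidity increase. MICs were read on day 3 and again on extended incubation out to day 14.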"}, "[2]": {"test_system": "Mycobacteroides abscessus", "test": "Antimicrobial activity against Mycobacterium abscessus isolate MC879 at day 7 preincubated with 0.1 ug/ml for 3 days by broth microdilution method", "summary_of_the_method": "(§2)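 To test inducible resistance, cultures were preincubated for 3 days in clarithromycin or erythromycin, within 0.01–1 μg/ml. The period was set so cultures passed at least two generations, judged by turbidity increase. Clarithromycin MIC was then determined by CLSI-conforming broth microdilution and read on the stated day, from day 3 up to 14.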"}, "[3]": {"test_system": "Mycobacteroides abscessus", "test": "Antimicrobial activity against Mycobacterium abscessus isolate MC1028 at day 5 by broth microdilution method", "conditions": "isolate MC1028, 120 h", "summary_of_the_method": "(§3)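 Clarithromycin MIC by CLSI-conforming broth microdilution. Before testing, cultures were preincubated for 3 days, either in medium alone or in clarithromycin or erythromycin (tested range 0.01–1 μg/ml). Preincubation ran for at least two generations, judged by turbidity increase. Plates were read on day 3 and on extended incubation at days 5 to 14.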"}, "[4]": {"test_system": "Mycobacteroides abscessus", "test": "Antimicrobial activity against Mycobacterium abscessus isolate MC719 at day 3 preincubated with 0.1 ug/ml for 3 days by broth microdilution method", "summary_of_the_method": "as §1"}, "[5]": {"test_system": "Mycobacteroides abscessus", "test": "Antimicrobial activity against Mycobacterium abscessus isolate MC958 at day 9 preincubated with 0.1 ug/ml for 3 days by broth microdilution method"}, "[6]": {"test_system": "Mycobacteroides abscessus", "test": "Antimicrobial activity against Mycobacterium abscessus isolate MC958 on day 10 by broth microdilution method", "conditions": "isolate MC958, 240 h"}, "[7]": {"test_system": "Mycobacteroides abscessus", "test": "Antimicrobial activity against Mycobacterium abscessus isolate MC958 at day 7 preincubated with 0.1 ug/ml for 3 days by broth microdilution method"}, "[8]": {"test_system": "Mycobacteroides abscessus", "test": "Antimicrobial activity against Mycobacterium abscessus isolate MC720 at day 14 preincubated with 0.1 ug/ml for 3 days by broth microdilution method", "summary_of_the_method": "as §1"}, "[9]": {"test_system": "Mycobacteroides abscessus", "test": "Antimicrobial activity against Mycobacterium abscessus isolate MC1028 at day 9 by broth microdilution method", "conditions": "isolate MC1028, 216 h", "summary_of_the_method": "as §3"}, "[10]": {"test_system": "Mycobacteroides abscessus", "test": "Antimicrobial activity against Mycobacterium abscessus isolate MC1448 at day 7 preincubated with 0.1 ug/ml for 3 days by broth microdilution method", "summary_of_the_method": "as §1"}, "[11]": {"test_system": "Mycobacteroides abscessus", "test": "Antimicrobial activity against Mycobacterium abscessus isolate MC720 at day 7 preincubated with 0.1 ug/ml erythromycin for 3 days by broth microdilution method", "summary_of_the_method": "as §1"}, "[12]": {"test_system": "Mycobacteroides abscessus", "test": "Antimicrobial activity against Mycobacterium abscessus isolate MC1082 at day 7 by broth microdilution method", "conditions": "isolate MC1082, 168 h", "summary_of_the_method": "as §3"}, "[13]": {"test_system": "Mycobacteroides abscessus", "test": "Antimicrobial activity against Mycobacterium abscessus isolate MC719 at day 14 preincubated with 0.1 ug/ml erythromycin for 3 days by broth microdilution method", "summary_of_the_method": "as §1"}, "[14]": {"test_system": "Mycobacteroides abscessus", "test": "Antimicrobial activity against Mycobacterium abscessus isolate MC720 at day 9 preincubated with 0.1 ug/ml erythromycin for 3 days by broth microdilution method", "summary_of_the_method": "as §1"}, "[15]": {"test_system": "Mycobacteroides abscessus", "test": "Antimicrobial activity against Mycobacterium abscessus isolate MC958 at day 14 preincubated with 0.1 ug/ml for 3 days by broth microdilution method", "summary_of_the_method": "as §2"}, "[16]": {"test_system": "Mycolicibacterium smegmatis", "test": "Antimicrobial activity against Mycobacterium smegmatis transformed with erm allele Mycobacterium abscessus isolate MC719 by broth microdilution method"}, "[17]": {"test_system": "Mycobacteroides abscessus", "test": "Antimicrobial activity against Mycobacterium abscessus isolate MC1028 at day 5 preincubated with 0.1 ug/ml for 3 days by broth microdilution method", "summary_of_the_method": "as §3"}, "[18]": {"test_system": "Mycobacteroides abscessus", "test": "Antimicrobial activity against Mycobacterium abscessus isolate MC719 at day 5 preincubated with 0.1 ug/ml for 3 days by broth microdilution method", "summary_of_the_method": "(§4)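 Clinical M. abscessus isolates were preincubated for 3 days, either in medium alone or in clarithromycin or erythromycin at 0.01 to 1 μg/ml, allowing at least two generations of growth judged by turbidity. The clarithromycin MIC was then determined by CLSI-conforming broth microdilution, with plates read on day 3 and on extended incubation (days 5 to 14).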"}, "[19]": {"test_system": "Mycobacteroides abscessus", "test": "Antimicrobial activity against Mycobacterium abscessus isolate MC879 on day 14 by broth microdilution method", "conditions": "isolate MC879, 336 h"}, "[20]": {"test_system": "Mycolicibacterium smegmatis", "test": "Antimicrobial activity against Mycobacterium smegmatis transformed with erm allele Mycobacterium abscessus isolate MC720 preincubated with 2 ug/ml erythromycin for 20 to 24 hrs by broth microdilution method"}, "[21]": {"test_system": "Mycobacteroides abscessus", "test": "Antimicrobial activity against Mycobacterium abscessus isolate MC1082 at day 14 preincubated with 0.1 ug/ml erythromycin for 3 days by broth microdilution method", "summary_of_the_method": "as §3"}, "[22]": {"test_system": "Mycobacteroides abscessus", "test": "Antimicrobial activity against Mycobacterium abscessus isolate MC719 at day 7 by broth microdilution method", "conditions": "isolate MC719, 168 h", "summary_of_the_method": "as §4"}, "[23]": {"test_system": "Mycobacteroides abscessus", "test": "Antimicrobial activity against Mycobacterium abscessus isolate MC1082 at day 3 by broth microdilution method", "conditions": "isolate MC1082, 72 h", "summary_of_the_method": "as §3"}, "[24]": {"test_system": "Mycobacteroides abscessus", "test": "Antimicrobial activity against Mycobacterium abscessus isolate MC724 at day 7 preincubated with 0.1 ug/ml for 3 days by broth microdilution method", "summary_of_the_method": "as §2"}, "[25]": {"test_system": "Mycolicibacterium smegmatis", "test": "Antimicrobial activity against Mycobacterium smegmatis transformed with erm allele Mycobacterium abscessus isolate MAB30 preincubated with 2 ug/ml erythromycin for 20 to 24 hrs by broth microdilution method"}, "[26]": {"test_system": "Mycobacteroides abscessus", "test": "Antimicrobial activity against Mycobacterium abscessus isolate MC879-2 at day 3 preincubated with 0.1 ug/ml erythromycin for 3 days by broth microdilution method"}, "[27]": {"test_system": "Mycobacteroides abscessus", "test": "Antimicrobial activity against Mycobacterium abscessus isolate MC723 at day 3 preincubated with 0.1 ug/ml for 3 days by broth microdilution method", "summary_of_the_method": "as §1"}, "[28]": {"test_system": "Mycobacteroides abscessus", "test": "Antimicrobial activity against Mycobacterium abscessus isolate MC723 at day 5 preincubated with 0.1 ug/ml for 3 days by broth microdilution method", "summary_of_the_method": "as §4"}, "[29]": {"test_system": "Mycobacteroides abscessus", "test": "Antimicrobial activity against Mycobacterium abscessus isolate MC958 at day 5 by broth microdilution method", "conditions": "isolate MC958, 120 h", "summary_of_the_method": "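Clarithromycin MIC by broth microdilution following CLSI guidelines. Organisms were preincubated […], for 3 days before the assay. This allowed at least two generations, judged by the rise in turbidity. The MIC was read at the stated day, with incubation extended from day 3 to as long as 14 days.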"}, "[30]": {"test_system": "Mycobacteroides abscessus", "test": "Antimicrobial activity against Mycobacterium abscessus isolate MAB30 at day 3 by broth microdilution method", "conditions": "isolate MAB30, 72 h", "summary_of_the_method": "as §3"}, "[31]": {"test_system": "Mycolicibacterium smegmatis", "test": "Antimicrobial activity against Mycobacterium smegmatis transformed with erm allele Mycobacterium abscessus isolate MC719 preincubated with 2 ug/ml erythromycin for 20 to 24 hrs by broth microdilution method"}, "[32]": {"test_system": "Mycobacteroides abscessus", "test": "Antimicrobial activity against Mycobacterium abscessus isolate MC958 at day 9 preincubated with 0.1 ug/ml erythromycin for 3 days by broth microdilution method"}, "[33]": {"test_system": "Mycolicibacterium smegmatis", "test": "Antimicrobial activity against Mycobacterium smegmatis transformed with erm allele Mycobacterium abscessus isolate MC879 by broth microdilution method"}, "[34]": {"test_system": "Mycolicibacterium smegmatis", "test": "Antimicrobial activity against Mycobacterium smegmatis transformed with erm allele Mycobacterium abscessus isolate MC1082 by broth microdilution method"}, "[35]": {"test_system": "Mycobacteroides abscessus", "test": "Antimicrobial activity against Mycobacterium abscessus isolate MC879 on day 4 by broth microdilution method", "conditions": "isolate MC879, 96 h"}, "[36]": {"test_system": "Mycolicibacterium smegmatis", "test": "Antimicrobial activity against Mycobacterium smegmatis transformed with erm allele Mycobacterium abscessus isolate MC958 by broth microdilution method"}},
  "data": [
    {"smiles": "CC[C@H]1OC(=O)[C@H](C)[C@@H](O[C@H]2C[C@@](C)(OC)[C@@H](O)[C@H](C)O2)[C@H](C)[C@@H](O[C@@H]2O[C@H](C)C[C@H](N(C)C)[C@H]2O)[C@](C)(OC)C[C@@H](C)C(=O)[C@H](C)[C@@H](O)[C@]1(C)O", "note": "[CLARITHROMYCIN]", "values": [
      {"measurement": "MIC", "setting": "[1]", "value": "> 32", "unit": "µg/mL"},
      {"measurement": "MIC", "setting": "[2]", "value": "> 32", "unit": "µg/mL"},
      {"measurement": "MIC", "setting": "[3]", "value": "≤ 0.5", "unit": "µg/mL"},
      {"measurement": "MIC", "setting": "[4]", "value": "≤ 0.5", "unit": "µg/mL"},
      {"measurement": "MIC", "setting": "[5]", "value": "> 32", "unit": "µg/mL"},
      {"measurement": "MIC", "setting": "[6]", "value": 32, "unit": "µg/mL"},
      {"measurement": "MIC", "setting": "[7]", "value": "> 32", "unit": "µg/mL"},
      {"measurement": "MIC", "setting": "[8]", "value": "> 32", "unit": "µg/mL"},
      {"measurement": "MIC", "setting": "[9]", "value": "≤ 0.5", "unit": "µg/mL"},
      {"measurement": "MIC", "setting": "[10]", "value": "> 32", "unit": "µg/mL"},
      {"measurement": "MIC", "setting": "[11]", "value": "> 32", "unit": "µg/mL"},
      {"measurement": "MIC", "setting": "[12]", "value": "≤ 0.5", "unit": "µg/mL"},
      {"measurement": "MIC", "setting": "[13]", "value": "> 32", "unit": "µg/mL"},
      {"measurement": "MIC", "setting": "[14]", "value": "> 32", "unit": "µg/mL"},
      {"measurement": "MIC", "setting": "[15]", "value": "> 32", "unit": "µg/mL"},
      {"measurement": "MIC", "setting": "[16]", "value": 2, "unit": "µg/mL"},
      {"measurement": "MIC", "setting": "[17]", "value": "≤ 0.5", "unit": "µg/mL"},
      {"measurement": "MIC", "setting": "[18]", "value": 4, "unit": "µg/mL"},
      {"measurement": "MIC", "setting": "[19]", "value": 32, "unit": "µg/mL"},
      {"measurement": "MIC", "setting": "[20]", "value": 16, "unit": "µg/mL"},
      {"measurement": "MIC", "setting": "[21]", "value": "≤ 0.5", "unit": "µg/mL"},
      {"measurement": "MIC", "setting": "[22]", "value": 8, "unit": "µg/mL"},
      {"measurement": "MIC", "setting": "[23]", "value": "≤ 0.5", "unit": "µg/mL"},
      {"measurement": "MIC", "setting": "[24]", "value": "> 32", "unit": "µg/mL"},
      {"measurement": "MIC", "setting": "[25]", "value": "≤ 0.5", "unit": "µg/mL"},
      {"measurement": "MIC", "setting": "[26]", "value": "> 32", "unit": "µg/mL"},
      {"measurement": "MIC", "setting": "[27]", "value": "≤ 0.5", "unit": "µg/mL"},
      {"measurement": "MIC", "setting": "[28]", "value": 4, "unit": "µg/mL"},
      {"measurement": "MIC", "setting": "[29]", "value": 1, "unit": "µg/mL"},
      {"measurement": "MIC", "setting": "[30]", "value": "≤ 0.5", "unit": "µg/mL"},
      {"measurement": "MIC", "setting": "[31]", "value": 16, "unit": "µg/mL"},
      {"measurement": "MIC", "setting": "[32]", "value": "> 32", "unit": "µg/mL"},
      {"measurement": "MIC", "setting": "[33]", "value": 2, "unit": "µg/mL"},
      {"measurement": "MIC", "setting": "[34]", "value": "≤ 0.5", "unit": "µg/mL"},
      {"measurement": "MIC", "setting": "[35]", "value": "≤ 2", "unit": "µg/mL"},
      {"measurement": "MIC", "setting": "[36]", "value": 2, "unit": "µg/mL"}
    ]}
  ]
}
